Compounds with a hit are over-represented: about 2.9% of the library has one in this group of screens.
HTRA1 inh: HTRA1 (human) protease inhibition | actives 0.5% (n = 340,000) | recombinant HTRA1, FP-rhodamine activity-based probe, fluorescence polarization | Q92743 | inhibition, % at 5.96 µM; in the data active = inhibition above about 36%;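 also: 0% = enzyme with DMSO and 100% = wells lacking enzyme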
mABHD4 FP: inhibits mouse alpha/beta hydrolase domain 4. purified mABHD4, FP-Rh probe fluorescence polarization. inhibition, % at 8.92 µM. actives 0.54% (n = 370,000). AID 720543;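 active = inhibition exceeding the mean over every tested compound plus 3 SD, cut at about 30% in these data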;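 also: 0% = plate median of compound wells and 100% = S159A mutant with DMSO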
Target sequence (Q8VD66 whole entry, looked up, the tested form may be a part): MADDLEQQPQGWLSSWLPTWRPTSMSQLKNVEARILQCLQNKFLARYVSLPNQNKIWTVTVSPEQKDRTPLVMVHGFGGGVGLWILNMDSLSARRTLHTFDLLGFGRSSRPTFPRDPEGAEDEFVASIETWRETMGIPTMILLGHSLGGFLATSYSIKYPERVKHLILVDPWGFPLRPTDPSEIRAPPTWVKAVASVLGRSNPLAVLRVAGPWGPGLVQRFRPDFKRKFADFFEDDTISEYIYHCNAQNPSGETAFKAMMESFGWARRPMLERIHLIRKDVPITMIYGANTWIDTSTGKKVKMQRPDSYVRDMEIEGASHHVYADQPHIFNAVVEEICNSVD
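Doses – 8.92 µM, single dose · Material – wild-type mouse ABHD4 protein · Replication – single well per compound (singlicate) · Measure – percent inhibition of probe binding, normalized to plate controls · Schedule – 45 min compound pre-incubation plus 60 min probe step, 25 °C · Detection – fluorescence polarization with parallel and perpendicular emission, 525/598 nm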
TCR-CD3 inh: inhibitors of human TCR-CD3 interaction. TAMRA-labeled TCR probe fluorescence, biochemical. actives 0.37% (n = 360,000). inhibition, % at 9.4 µM; in the data active = inhibition above about 19%;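 also: recombinant mutant TCR 2C K166C tagged with TAMRA read by polarization; 0% = receptor in buffer alone and 100% = receptor with positive control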
PRMT1 FP inh: inhibitors of human PRMT1; Q99873; recombinant PRMT1, activity-based probe fluorescence polarization; inhibition, % at 2.79 µM; actives 1.3% (n = 370,000); AID 652257;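 active = inhibition above about 21% made by adding two undisclosed values, limit read from the data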
SIAE inh: blocks human sialic acid acetylesterase; actives 0.69% (n = 370,000); SIAE FP-Rh probe binding, fluorescence polarization; inhibition, % at 9.66 µM; AID 1053197;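 active = inhibition above a cutoff: mean of compounds within the control limits plus 3 SD of those, cut at about 17% in these data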;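 also: 0% = plate median of compound wells and 100% = probe without SIAE protein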
PAD4 inh: blocks human protein arginine deiminase 4 | actives 0.41% (n = 330,000) | inhibition, % at 6.36 µM | recombinant PAD4, RCA probe fluorescence polarization | Q9UM07;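 active = percent inhibition above a cutoff equal to the mean of all tested compounds plus 3 SD, cut at about 15% in these data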;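 also: 0% = PAD4 with RCA probe and DMSO and 100% = probe without PAD4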
SIAE confirm: human SIAE inhibition, confirmation; shares compounds with SIAE inh; actives 13% (n = 2,300); SIAE FP-Rh activity-based probe, fluorescence polarization; inhibition, % at 9.66 µM;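 active = mean inhibition of the replicates above the hit cutoff set in the primary screen, cut at about 17% in these data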;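 also: 0% = SIAE with DMSO and probe and 100% = probe without SIAE; inhibitors lower polarization as more probe stays unbound to SIAE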
* hit, by the source's call; / = no result shown; ! = a repeat was not active.

SMILES	HTRA1 inh	mABHD4 FP	TCR-CD3 inh	PRMT1 FP inh	SIAE inh	PAD4 inh	SIAE confirm
CCn1cc(C(=O)NCc2ccc(C)o2)c2cc(OC)c(OC)cc2c1=O	8	8	4	13	-2	0	/
Nc1ncnc2c1ncn2[C@@H]1O[C@H](C(=O)N[C@@H](CO)Cc2ccccc2)[C@@H](O)[C@H]1O	/	6	0	1	25*	/	25*
COc1ccc(C(=O)C(=O)N2CCN(C(=O)c3ccccc3C(F)(F)F)CC2)cc1OC	/	0	1	17	22*	/	0
CCCCCCCCN1C(=O)[C@@H](CC(=O)NCc2ccc(OC)c(OC)c2)C[C@@]2(C(=O)OC)C1=C[C@H](COCc1ccccc1)O[C@@H]2C	/	0	/	-1	1	/	/
Clc1ccc(/C=N/Nc2ncnc3ccccc23)cc1Cl	2	-2	3	-2	27*	0	-23
COC(=O)c1cc2c(c3c4cc(F)ccc4n(S(=O)(=O)c4ccc(C)cc4)c13)C(=O)N(Cc1ccc(N(C)C)cc1)C2	/	2	3	4	-1	/	/
CN(C)c1ccc(NC(=O)C2C3C=CC(C3)C2C(=O)O)cc1 (centres undefined)	35	35*	33*	18	23*	/	4
Cc1ccc(C(=O)COC(=O)c2cccc(NC(=O)c3ccc([N+](=O)[O-])cc3[N+](=O)[O-])c2)cc1	6	-57	-1	0	21*	3	-29
Cn1c(=O)c2cc(NC(=S)NC3CC3)ccc2n1Cc1ccc(F)cc1	/	5	-1	2	18*	/	0
Cc1cc(N/N=C/c2ccc(Cl)cc2)nc(NCc2ccccc2)n1	-38	11	2	-1	7	2	/
CC1CCN(C(=O)c2[nH]cnc2C(=O)N[C@@H](CCCCNC(=O)OC(C)(C)C)C(=O)OC(C)(C)C)CC1	-12	-1	4	-2	22*	-3	-5
CCCC(C)NC(=O)CSc1nc(-c2ccccc2)cn1N (centres undefined)	4	-11	0	-1	17*	-2	0
Cc1cc(SCC(=O)N/N=C/c2ccc(O)cc2O)nc2ccccc12	0	-2	2	5	23*	10	-8
Cc1ccccc1C(=O)N(C)[C@H]1C[C@H]2c3[nH]c4c(-c5ccccc5)cccc4c3CCN2C(=O)[C@H]1[C@H](C)O	/	-11	-4	-3	-4	/	/
COc1ccccc1NC(=O)c1ccccc1Nc1ccccc1	-26	-10	0	-10	4	-1	/
CCOC(=O)CC[C@@H]1CC[C@]2(CCCN(Cc3ccc(Cl)cc3)C2)O1	/	3	/	-1	0	/	/
COC(=O)[C@]12C[C@H](CC(=O)NCc3ccc(C)o3)C(=O)N(Cc3ccccc3)C1=C[C@H](C(C)(C)C)O[C@@H]2C	/	-9	-2	12	-6	/	/
O=CN1CCN(C(C(=O)NC2CCCCC2)c2cc3c(cc2[N+](=O)[O-])OCO3)CC1 (centres undefined)	6	4	2	3	2	-1	/
O=C(CN1CCN(c2ccccc2O)CC1)NC(c1ccccc1)c1ccccc1	-8	-7	-1	0	18*	-2	4
O=Nc1c(O)[nH]c2ccc(Cl)cc12	14	3	-11	5	28*	-4	25*
CC(C)(C)c1ccc(C(=O)N2CCC(C(=O)NCc3ccco3)CC2)cc1	3	-3	-11	-1	17*	-2	1
COc1ccc(NC(=S)Nc2nc(CC(=O)Nc3ccccc3OC)cs2)cc1	-19	-6	4	1	21*	-2	7
COc1ccc(-n2c(SCC(=O)NCCCSC)nnc2-c2ccncc2)cc1	/	3	/	-1	-2	/	/
COc1ccc(OCC(=O)Nc2cc(S(=O)(=O)N3CCCC3)ccc2OCC(F)(F)F)cc1	-4	2	-12	2	40*	/	-1
CCOC(=O)[C@]12CCCCC/C=C\1N(CCc1ccc(Cl)cc1)C(=O)[C@H]2CC(=O)NCCc1ccccc1OC	/	-3	/	2	0	/	/
SMILES	HTRA1 inh	mABHD4 FP	TCR-CD3 inh	PRMT1 FP inh	SIAE inh	PAD4 inh	SIAE confirm
O=c1[nH][nH]c(=O)c2cc([N+](=O)[O-])ccc12	6	8	0	3	18*!	-2	5
O=C(NC(=S)Nc1cc(C(F)(F)F)ccc1Cl)c1ccccc1	-8	-6	-10	-4	1	-3	/
COc1ccc(/C(C)=N/N=C2/NC(=O)CC(C(=O)O)S2)cc1 (centres undefined)	1	1	5	-2	22*	-4	0
COC(=O)[C@]12C[C@H](CC(=O)NCc3cccs3)C(=O)N(Cc3ccco3)C1=C[C@H](C(C)C)O[C@@H]2C1CC1	/	-4	/	1	1	/	/
COc1ccccc1OCc1ccc(C(=O)N2CCOCC2)o1	2	0	-4	-1	20*	-1	4
O=C(Cc1ccc(F)cc1)N1CCN(c2ccc([N+](=O)[O-])cc2)CC1	6	-2	4	-2	20*	/	5
O=C(CCS(=O)(=O)c1ccccc1)Nc1cc(Cl)ccc1F	/	1	/	0	2	/	/
COc1ccc(S[C@]2(C(=O)N3CCOCC3)CC(=O)N(c3ccsc3)[C@@H]2c2ccc(OC)cc2)cc1	/	-3	/	0	-8	/	/
CCc1ccc(CNC(=O)CCS(=O)(=O)Cc2ccccc2F)cc1	-7	-7	0	-1	20*	-2	4
COCc1cc(C)nc(SCC(=O)Nc2ccc3c(c2)OCO3)c1C#N	1	-8	0	-3	17*	6	0
CCN1CCN(S(=O)(=O)c2ccc(Cl)c(C(=O)Nc3ccccc3N3CCCCC3)c2)CC1	-15	11	0	-1	17*	3	-2
Cc1nn(-c2cccc(C(F)(F)F)c2)c(Cl)c1/C=N/Nc1cccc(C(=O)O)c1	-8	7	1	5	26*	-3	13
Brc1ccc2nc(-c3ccc(CN4CCC5(CC4)CNc4ccccc45)cc3)c(-c3ccccc3)nc2c1	/	13	6	-2	-5	/	/
CCC(C)n1c(-c2cccc(S(=O)(=O)N(CC)CC)c2)n[nH]c1=S (centres undefined)	5	3	2	0	9	2	/
O=C(NC(=S)N1CCOCC1)c1cn(-c2ccccc2)nc1-c1ccc(F)cc1	5	3	-6	-4	28*	-3	0
Cc1ccc(N=C2NC(=O)S/C2=C\c2ccco2)cc1	-7	-11	2	3	-4	-6	/
O=C(NCCN1CCC(Cc2ccccc2)CC1)C1CCCN(S(=O)(=O)c2ccc([N+](=O)[O-])cc2)C1 (centres undefined)	/	5	/	0	-3	/	/
COC(=O)[C@]12C[C@H](CC(=O)N3CCN(C(=O)c4ccco4)CC3)C(=O)N(Cc3ccco3)C1=C[C@H](C(C)C)O[C@@H]2C1CC1	/	-11	/	3	2	/	/
CCOC(=O)/C(=N/Nc1ccccc1)c1csc(Nc2ccccc2)n1	27	10	-8	0	9	-5	/
C/C(=C\C(=O)c1cccnc1)Nc1ccc(C(=O)O)cc1	-2	9	1	-4	8	4	/
COc1ccc(C(=O)C2(C(=O)NCc3ccccc3)CC(c3ccccn3)=NO2)cc1 (centres undefined)	/	1	/	-3	-1	/	/
Cc1cc2c(=O)n(Cc3ccco3)c(SCC(=O)N3CCCc4ccccc43)nc2s1	-58	-5	-1	8	-15	5	/
N#C/C(=C\c1cc2ccccc2nc1N1CCOCC1)C(=O)Nc1ccc(N2CCOCC2)cc1	0	0	-8	1	20*	2	7
COc1cc(OC)c(S(=O)(=O)NCc2ccco2)cc1S(=O)(=O)NCc1ccco1	0	0	1	0	5	-1	/
